Data as given in ChEMBL document CHEMBL1146019, “Structure-based design of novel HIV-1 protease inhibitors to combat drug resistance” (J Med Chem, 2006).

test system: Human immunodeficiency virus 1; experiment: Antiviral activity against HIV1 LAI isolate in human MT2 cells; assay type: functional, organism-based; details: Human immunodeficiency virus 1, MT2
Outline: (§1)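 MT-2 cells (2 × 10⁴/mL) were infected with 100 TCID₅₀ of virus and incubated with various drug concentrations at 37 °C for 7 days. MTT was then added for 2 h at 37 °C, formazan was dissolved in acidified 2-propanol with 4% Triton X-100, and optical density was read. Assays were run in duplicate or triplicate.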

SMILES | IC50
CC(C)c1nc(CN(C)C(=O)N[C@H](C(=O)N[C@@H](Cc2ccccc2)C[C@H](O)[C@H](Cc2ccccc2)NC(=O)OCc2cncs2)C(C)C)cs1 [RITONAVIR] | 34 nM
CC(C)CN(CC(O)C(Cc1ccccc1)NC(=O)O[C@@H]1C[C@@H]2CCO[C@@H]2C1)S(=O)(=O)c1ccc(N)cc1 (stereo not given in full) | 8 nM
CC(C)CN(CC(O)C(Cc1ccccc1)NC(=O)O[C@@H]1C[C@@H]2CCO[C@@H]2C1)S(=O)(=O)c1ccc(CO)cc1 (stereo not given in full) | 1.8 nM
CC(C)(C)NC(=O)[C@@H]1CN(Cc2cccnc2)CCN1C[C@@H](O)C[C@@H](Cc1ccccc1)C(=O)N[C@H]1c2ccccc2C[C@H]1O | 26 nM

test system: Human immunodeficiency virus 1; experiment: Antiviral activity against HIV1 LAI isolate in human PHA-PBMC cells; assay type: functional, organism-based; details: Human immunodeficiency virus 1, PBMC
Outline: (§2)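 PHA-activated PBMC (1 × 10⁶/mL) were exposed to 50 TCID₅₀ of each isolate and cultured with or without drug in 10-fold serial dilutions. On day 7, supernatant p24 Gag was measured by chemiluminescent enzyme immunoassay. IC₅₀ was the concentration suppressing p24 production by 50% relative to drug-free control cultures. Assays were run in triplicate.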

SMILES | IC50
CC(C)c1nc(CN(C)C(=O)N[C@H](C(=O)N[C@@H](Cc2ccccc2)C[C@H](O)[C@H](Cc2ccccc2)NC(=O)OCc2cncs2)C(C)C)cs1 [RITONAVIR] | 43 nM
CC(C)CN(CC(O)C(Cc1ccccc1)NC(=O)O[C@@H]1C[C@@H]2CCO[C@@H]2C1)S(=O)(=O)c1ccc(CO)cc1 (stereo not given in full) | 1.8 nM
CC(C)(C)NC(=O)[C@@H]1CN(Cc2cccnc2)CCN1C[C@@H](O)C[C@@H](Cc1ccccc1)C(=O)N[C@H]1c2ccccc2C[C@H]1O | 32 nM

test system: Human immunodeficiency virus 1; experiment: Antiviral activity against HIV1 BA-L isolate in human PHA-PBMC cells; assay type: functional, organism-based; details: Human immunodeficiency virus 1, PBMC; outline: as §2

SMILES | IC50
CC(C)c1nc(CN(C)C(=O)N[C@H](C(=O)N[C@@H](Cc2ccccc2)C[C@H](O)[C@H](Cc2ccccc2)NC(=O)OCc2cncs2)C(C)C)cs1 [RITONAVIR] | 36 nM
CC(C)CN(CC(O)C(Cc1ccccc1)NC(=O)O[C@@H]1C[C@@H]2CCO[C@@H]2C1)S(=O)(=O)c1ccc(CO)cc1 (stereo not given in full) | 2 nM
CC(C)(C)NC(=O)[C@@H]1CN(Cc2cccnc2)CCN1C[C@@H](O)C[C@@H](Cc1ccccc1)C(=O)N[C@H]1c2ccccc2C[C@H]1O | 24 nM

test system: Human immunodeficiency virus 2; experiment: Antiviral activity against HIV2 EHO isolate in human MT2 cells; assay type: functional, organism-based; details: Human immunodeficiency virus 2, MT2; outline: as §1

SMILES | IC50
CC(C)c1nc(CN(C)C(=O)N[C@H](C(=O)N[C@@H](Cc2ccccc2)C[C@H](O)[C@H](Cc2ccccc2)NC(=O)OCc2cncs2)C(C)C)cs1 [RITONAVIR] | 290 nM
CC(C)CN(CC(O)C(Cc1ccccc1)NC(=O)O[C@@H]1C[C@@H]2CCO[C@@H]2C1)S(=O)(=O)c1ccc(CO)cc1 (stereo not given in full) | 21 nM
CC(C)(C)NC(=O)[C@@H]1CN(Cc2cccnc2)CCN1C[C@@H](O)C[C@@H](Cc1ccccc1)C(=O)N[C@H]1c2ccccc2C[C@H]1O | 13 nM

test system: MT2; experiment: Cytotoxicity against human MT2 cells; assay type: functional; details: not given

SMILES | CC50
CC(C)CN(CC(O)C(Cc1ccccc1)NC(=O)O[C@@H]1C[C@@H]2CCO[C@@H]2C1)S(=O)(=O)c1ccc(CO)cc1 (stereo not given in full) | > 100000 nM

test system: PBMC; experiment: Cytotoxicity against human PHA-PBMC cells; assay type: functional; details: not given

SMILES | CC50
CC(C)CN(CC(O)C(Cc1ccccc1)NC(=O)O[C@@H]1C[C@@H]2CCO[C@@H]2C1)S(=O)(=O)c1ccc(CO)cc1 (stereo not given in full) | > 100000 nM

test system: Human immunodeficiency virus 1; experiment: Antiviral activity against multi drug-resistant HIV1 ET variant in human PHA-PBMC cells; assay type: functional, organism-based; details: Human immunodeficiency virus 1, PBMC
Outline: (§3)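 PHA-activated peripheral blood mononuclear cells (1 × 10⁶/mL) infected with 50 TCID₅₀ of each isolate and cultured with or without drug in 10-fold serial dilutions. On day 7, p24 Gag protein in the supernatant was measured by automated chemiluminescent enzyme immunoassay. IC₅₀ was the concentration suppressing p24 production by 50% relative to drug-free control cultures. Assays were run in triplicate.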

SMILES | IC50
CC(C)c1nc(CN(C)C(=O)N[C@H](C(=O)N[C@@H](Cc2ccccc2)C[C@H](O)[C@H](Cc2ccccc2)NC(=O)OCc2cncs2)C(C)C)cs1 [RITONAVIR] | 15 nM
CC(C)CN(CC(O)C(Cc1ccccc1)NC(=O)O[C@@H]1C[C@@H]2CCO[C@@H]2C1)S(=O)(=O)c1ccc(CO)cc1 (stereo not given in full) | 3 nM
CC(C)(C)NC(=O)[C@@H]1CN(Cc2cccnc2)CCN1C[C@@H](O)C[C@@H](Cc1ccccc1)C(=O)N[C@H]1c2ccccc2C[C@H]1O | 30 nM

test system: Human immunodeficiency virus 1; experiment: Antiviral activity against multi drug-resistant HIV1 B variant in human PHA-PBMC cells; assay type: functional, organism-based; details: Human immunodeficiency virus 1, PBMC; outline: as §3

SMILES | IC50
CC(C)c1nc(CN(C)C(=O)N[C@H](C(=O)N[C@@H](Cc2ccccc2)C[C@H](O)[C@H](Cc2ccccc2)NC(=O)OCc2cncs2)C(C)C)cs1 [RITONAVIR] | > 1000 nM
CC(C)CN(C[C@@H](O)[C@H](Cc1ccccc1)NC(=O)O[C@H]1CO[C@H]2OCC[C@H]21)S(=O)(=O)c1ccc(N)cc1 | 10.2 nM
CC(C)CN(CC(O)C(Cc1ccccc1)NC(=O)O[C@@H]1C[C@@H]2CCO[C@@H]2C1)S(=O)(=O)c1ccc(CO)cc1 (stereo not given in full) | 15 nM
CC(C)(C)NC(=O)[C@@H]1CN(Cc2cccnc2)CCN1C[C@@H](O)C[C@@H](Cc1ccccc1)C(=O)N[C@H]1c2ccccc2C[C@H]1O | > 1000 nM

molecular target: Human immunodeficiency virus type 1 protease (Human immunodeficiency virus 1, UniProt Q72874); experiment: Inhibition of HIV1 protease; details: not given

SMILES | Ki
CC(C)CN(CC(O)C(Cc1ccccc1)NC(=O)O[C@@H]1C[C@@H]2CCO[C@@H]2C1)S(=O)(=O)c1ccc(N)cc1 (stereo not given in full) | 0.14 nM

test system: Human immunodeficiency virus 1; experiment: Antiviral activity against multi drug-resistant HIV1 C variant in human PHA-PBMC cells; assay type: functional, organism-based; details: Human immunodeficiency virus 1, PBMC; outline: as §3

SMILES | IC50
CC(C)c1nc(CN(C)C(=O)N[C@H](C(=O)N[C@@H](Cc2ccccc2)C[C@H](O)[C@H](Cc2ccccc2)NC(=O)OCc2cncs2)C(C)C)cs1 [RITONAVIR] | > 1000 nM
CC(C)CN(C[C@@H](O)[C@H](Cc1ccccc1)NC(=O)O[C@H]1CO[C@H]2OCC[C@H]21)S(=O)(=O)c1ccc(N)cc1 | 3.5 nM
CC(C)CN(CC(O)C(Cc1ccccc1)NC(=O)O[C@@H]1C[C@@H]2CCO[C@@H]2C1)S(=O)(=O)c1ccc(CO)cc1 (stereo not given in full) | 5 nM
CC(C)(C)NC(=O)[C@@H]1CN(Cc2cccnc2)CCN1C[C@@H](O)C[C@@H](Cc1ccccc1)C(=O)N[C@H]1c2ccccc2C[C@H]1O | 500 nM

test system: Human immunodeficiency virus 1; experiment: Antiviral activity against multi drug-resistant HIV1 G variant in human PHA-PBMC cells; assay type: functional, organism-based; details: Human immunodeficiency virus 1, PBMC; outline: as §3

SMILES | IC50
CC(C)c1nc(CN(C)C(=O)N[C@H](C(=O)N[C@@H](Cc2ccccc2)C[C@H](O)[C@H](Cc2ccccc2)NC(=O)OCc2cncs2)C(C)C)cs1 [RITONAVIR] | > 1000 nM
CC(C)CN(C[C@@H](O)[C@H](Cc1ccccc1)NC(=O)O[C@H]1CO[C@H]2OCC[C@H]21)S(=O)(=O)c1ccc(N)cc1 | 3.7 nM
CC(C)CN(CC(O)C(Cc1ccccc1)NC(=O)O[C@@H]1C[C@@H]2CCO[C@@H]2C1)S(=O)(=O)c1ccc(CO)cc1 (stereo not given in full) | 20 nM
CC(C)(C)NC(=O)[C@@H]1CN(Cc2cccnc2)CCN1C[C@@H](O)C[C@@H](Cc1ccccc1)C(=O)N[C@H]1c2ccccc2C[C@H]1O | 500 nM

test system: Human immunodeficiency virus 1; experiment: Antiviral activity against multi drug-resistant HIV1 TM variant in human PHA-PBMC cells; assay type: functional, organism-based; details: Human immunodeficiency virus 1, PBMC; outline: as §3

SMILES | IC50
CC(C)c1nc(CN(C)C(=O)N[C@H](C(=O)N[C@@H](Cc2ccccc2)C[C@H](O)[C@H](Cc2ccccc2)NC(=O)OCc2cncs2)C(C)C)cs1 [RITONAVIR] | > 1000 nM
CC(C)CN(C[C@@H](O)[C@H](Cc1ccccc1)NC(=O)O[C@H]1CO[C@H]2OCC[C@H]21)S(=O)(=O)c1ccc(N)cc1 | 3.5 nM
CC(C)CN(CC(O)C(Cc1ccccc1)NC(=O)O[C@@H]1C[C@@H]2CCO[C@@H]2C1)S(=O)(=O)c1ccc(CO)cc1 (stereo not given in full) | 4 nM
CC(C)(C)NC(=O)[C@@H]1CN(Cc2cccnc2)CCN1C[C@@H](O)C[C@@H](Cc1ccccc1)C(=O)N[C@H]1c2ccccc2C[C@H]1O | > 1000 nM

test system: Human immunodeficiency virus 1; experiment: Antiviral activity against multi drug-resistant HIV1 EV variant in human PHA-PBMC cells; assay type: functional, organism-based; details: Human immunodeficiency virus 1, PBMC; outline: as §3

SMILES | IC50
CC(C)c1nc(CN(C)C(=O)N[C@H](C(=O)N[C@@H](Cc2ccccc2)C[C@H](O)[C@H](Cc2ccccc2)NC(=O)OCc2cncs2)C(C)C)cs1 [RITONAVIR] | > 1000 nM
CC(C)CN(CC(O)C(Cc1ccccc1)NC(=O)O[C@@H]1C[C@@H]2CCO[C@@H]2C1)S(=O)(=O)c1ccc(CO)cc1 (stereo not given in full) | 52 nM
CC(C)(C)NC(=O)[C@@H]1CN(Cc2cccnc2)CCN1C[C@@H](O)C[C@@H](Cc1ccccc1)C(=O)N[C@H]1c2ccccc2C[C@H]1O | > 1000 nM

test system: Human immunodeficiency virus 1; experiment: Antiviral activity against multi drug-resistant HIV1 ES variant in human PHA-PBMC cells; assay type: functional, organism-based; details: Human immunodeficiency virus 1, PBMC; outline: as §3

SMILES | IC50
CC(C)c1nc(CN(C)C(=O)N[C@H](C(=O)N[C@@H](Cc2ccccc2)C[C@H](O)[C@H](Cc2ccccc2)NC(=O)OCc2cncs2)C(C)C)cs1 [RITONAVIR] | > 1000 nM
CC(C)CN(CC(O)C(Cc1ccccc1)NC(=O)O[C@@H]1C[C@@H]2CCO[C@@H]2C1)S(=O)(=O)c1ccc(CO)cc1 (stereo not given in full) | 31 nM
CC(C)(C)NC(=O)[C@@H]1CN(Cc2cccnc2)CCN1C[C@@H](O)C[C@@H](Cc1ccccc1)C(=O)N[C@H]1c2ccccc2C[C@H]1O | > 1000 nM

test system: Human immunodeficiency virus 1; experiment: Antiviral activity against multi drug-resistant HIV1 K variant in human PHA-PBMC cells; assay type: functional, organism-based; details: Human immunodeficiency virus 1, PBMC; outline: as §3

SMILES | IC50
CC(C)c1nc(CN(C)C(=O)N[C@H](C(=O)N[C@@H](Cc2ccccc2)C[C@H](O)[C@H](Cc2ccccc2)NC(=O)OCc2cncs2)C(C)C)cs1 [RITONAVIR] | 57 nM
CC(C)CN(C[C@@H](O)[C@H](Cc1ccccc1)NC(=O)O[C@H]1CO[C@H]2OCC[C@H]21)S(=O)(=O)c1ccc(N)cc1 | 3 nM
CC(C)CN(CC(O)C(Cc1ccccc1)NC(=O)O[C@@H]1C[C@@H]2CCO[C@@H]2C1)S(=O)(=O)c1ccc(CO)cc1 (stereo not given in full) | 3 nM
CC(C)(C)NC(=O)[C@@H]1CN(Cc2cccnc2)CCN1C[C@@H](O)C[C@@H](Cc1ccccc1)C(=O)N[C@H]1c2ccccc2C[C@H]1O | 260 nM
